The target of assay [1] is T1, Tyrosine-protein phosphatase non-receptor type 1 (Homo sapiens, UniProt P18031).
T1 sequence (P18031 whole entry): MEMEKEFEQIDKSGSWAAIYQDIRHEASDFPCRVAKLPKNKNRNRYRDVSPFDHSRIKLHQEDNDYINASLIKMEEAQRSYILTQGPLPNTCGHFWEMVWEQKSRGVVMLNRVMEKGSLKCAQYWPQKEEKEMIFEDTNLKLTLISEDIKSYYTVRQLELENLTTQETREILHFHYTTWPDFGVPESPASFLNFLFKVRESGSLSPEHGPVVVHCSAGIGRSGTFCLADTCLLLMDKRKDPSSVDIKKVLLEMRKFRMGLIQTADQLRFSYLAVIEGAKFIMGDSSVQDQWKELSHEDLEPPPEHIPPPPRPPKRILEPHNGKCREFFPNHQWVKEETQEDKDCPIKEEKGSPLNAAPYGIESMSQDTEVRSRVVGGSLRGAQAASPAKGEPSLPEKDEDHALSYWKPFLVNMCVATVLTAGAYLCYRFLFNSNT
The assay is described as follows: Inhibition of recombinant human PTP1B using pNPP as substrate measured after 30 mins. An outline of the steps: (§1)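 75 nM recombinant enzyme (PTP1B, TCPTP or SHP2) with 2.5 mM pNPP in 10 mM Tris, 25 mM NaCl, 1 mM EDTA, pH 7.1; compounds added from DMSO. Reaction run 30 min at room temperature, stopped with 2.0 N NaOH, pNP read at 405 nm. Sodium vanadate as positive control. IC50 from enzyme progress curves; means of triplicates, repeated twice.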

For a further assay, the system named is CHO. Description: Cytotoxicity against CHO cells assessed as reduction in cell viability measured after 24 hrs by MTT assay. Type of assay: cell-based. The settings on record: Cricetulus griseus. The method in brief: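 CHO cells in DMEM with 10% FBS and 1% penicillin-streptomycin, 5% CO2, 37 °C; 5×10^3 cells/well seeded, treated after 24 h with varying compound concentrations for 24 h. MTT then added for 4 h at 37 °C in the dark, medium removed, formazan dissolved in DMSO, OD read at 490 nm.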
For orientation: Formazan colour is commonly taken as a measure of viable cells.

In another assay the test system is CHO (Cricetulus griseus). The assay is described as follows: Cytotoxicity against Chinese hamster CHO cells assessed as reduction in cell viability measured after 24 hrs by MTT assay.
Assay [2] deals with T2, Tyrosine-protein phosphatase non-receptor type 2 (Homo sapiens, UniProt P17706).
T2 sequence (P17706 whole entry): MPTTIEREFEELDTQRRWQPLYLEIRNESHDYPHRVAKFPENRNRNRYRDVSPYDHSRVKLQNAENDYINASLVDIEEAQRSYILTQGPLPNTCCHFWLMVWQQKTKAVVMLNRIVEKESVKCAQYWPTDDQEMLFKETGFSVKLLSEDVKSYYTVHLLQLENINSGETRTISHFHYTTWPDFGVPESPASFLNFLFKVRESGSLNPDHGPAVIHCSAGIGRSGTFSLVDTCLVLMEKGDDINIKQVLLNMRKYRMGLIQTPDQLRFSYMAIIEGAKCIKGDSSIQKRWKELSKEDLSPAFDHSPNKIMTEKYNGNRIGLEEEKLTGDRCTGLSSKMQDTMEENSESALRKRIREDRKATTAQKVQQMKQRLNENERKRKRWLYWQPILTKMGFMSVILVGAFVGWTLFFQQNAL
The assay is described as follows: Inhibition of recombinant human TCPTP using pNPP as substrate measured after 30 mins. The method in brief:
as §1

In assay [3] the target is T3, Tyrosine-protein phosphatase non-receptor type 11 (Homo sapiens, UniProt Q06124).
T3 sequence (Q06124 whole entry): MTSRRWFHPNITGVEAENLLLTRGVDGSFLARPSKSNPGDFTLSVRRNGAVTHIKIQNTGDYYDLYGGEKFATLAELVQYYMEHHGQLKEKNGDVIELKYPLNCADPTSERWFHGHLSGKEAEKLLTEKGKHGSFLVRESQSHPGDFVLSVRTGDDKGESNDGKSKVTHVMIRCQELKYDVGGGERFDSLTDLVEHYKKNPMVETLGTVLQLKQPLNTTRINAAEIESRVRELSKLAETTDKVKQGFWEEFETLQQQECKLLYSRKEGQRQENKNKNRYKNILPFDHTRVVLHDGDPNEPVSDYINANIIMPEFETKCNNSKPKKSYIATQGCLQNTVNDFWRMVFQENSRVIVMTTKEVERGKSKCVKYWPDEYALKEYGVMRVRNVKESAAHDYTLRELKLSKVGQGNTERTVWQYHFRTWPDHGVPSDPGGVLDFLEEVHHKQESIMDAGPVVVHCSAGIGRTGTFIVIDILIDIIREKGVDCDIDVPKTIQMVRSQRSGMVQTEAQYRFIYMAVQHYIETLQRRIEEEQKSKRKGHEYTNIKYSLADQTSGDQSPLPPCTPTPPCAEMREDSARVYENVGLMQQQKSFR
Description: Inhibition of recombinant SHP2 (unknown origin) using pNPP as substrate measured after 30 mins. An outline of the steps:
as §1

Assay [4] concerns the target T4, Tyrosine-protein phosphatase non-receptor type 1 (Homo sapiens) (UniProt P18031).
T4 sequence (whole entry): T1 sequence (P18031 whole entry)
The assay is described as follows: Inhibition of PTP1B in human HepG2 cells assessed as improvement in insulin-induced 2-NBDG uptake at 10 uM incubated for 24 hrs prior to compound washout followed by insulin stimulation for 20 mins and subsequent 2-NBDG addition measured after 60 mins by FACS analysis relative to control. The format is cell-based. An outline of the steps: (§2)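 HepG2 cells in DMEM with 10% FBS and 1% penicillin-streptomycin, 5% CO2, 37 °C; 5×10^4 cells/well in 24-well plates. Compound exposure 24 h, then two PBS washes. Stimulated with 100 nM insulin for 20 min, then 50 μM 2-NBDG for 60 min. Uptake read by flow cytometry, FL1 channel; pioglitazone as positive control.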
Background: Flow cytometry measures light scatter and fluorescence of single cells or particles in a stream.

For assay [5], the target named is T4, Tyrosine-protein phosphatase non-receptor type 1 (Homo sapiens). The assay is described as follows: Inhibition of PTP1B in human HepG2 cells assessed as improvement in insulin-induced 2-NBDG uptake at 5 uM incubated for 24 hrs prior to compound washout followed by insulin stimulation for 20 mins and subsequent 2-NBDG addition measured after 60 mins by FACS analysis relative to control. The format is cell-based. The method in brief: as §2

The target is the same in assay [6]. The assay is described as follows: Inhibition of PTP1B in human HepG2 cells assessed as improvement in insulin-induced 2-NBDG uptake at 20 uM incubated for 24 hrs prior to compound washout followed by insulin stimulation for 20 mins and subsequent 2-NBDG addition measured after 60 mins by FACS analysis relative to control. Type of assay: cell-based. An outline of the steps:
as §2

Regarding `O=C(Nc1ccccc1)C1=CO[C@@H](O[C@@H]2O[C@H](CO)[C@@H](O)[C@H](O)[C@H]2O)[C@@H]2C(CO)=CC[C@H]12`, the 50% inhibitory concentration (IC50) in assay [1] is greater than 100 µM.

Turning to `COC(=O)C1=CO[C@@H](O[C@@H]2O[C@H](COCc3ccccc3)[C@@H](OCc3ccccc3)[C@H](OCc3ccccc3)[C@H]2OCc2ccccc2)[C@@H]2C(COCc3ccccc3)=CC[C@H]12`, the IC50 in the assay on CHO was 42 µM; with CHO (Cricetulus griseus), greater than 200 µM; in assay [1], 0.68 µM.

Take `O=C(Nc1ccccc1F)C1=CO[C@@H](O[C@@H]2O[C@H](CO)[C@@H](O)[C@H](O)[C@H]2O)[C@@H]2C(CO)=CC[C@H]12`: in assay [1], the IC50 stood at 20.8 µM.

With `COc1ccccc1NC(=O)C1=CO[C@@H](O[C@@H]2O[C@H](CO)[C@@H](O)[C@H](O)[C@H]2O)[C@@H]2C(CO)=CC[C@H]12`, the IC50 in assay [1] is 50.8 µM.

Take `O=C(Nc1ccc(Oc2ccccc2)cc1)C1=CO[C@@H](O[C@@H]2O[C@H](CO)[C@@H](O)[C@H](O)[C@H]2O)[C@@H]2C(CO)=CC[C@H]12`: in assay [1], the concentration for half-maximal inhibition (IC50) worked out at 25.2 µM.

As to `COC(=O)C1=CO[C@@H](O[C@@H]2O[C@H](CO)[C@@H](O)[C@H](O)[C@H]2O)[C@@H]2C(CO)=CC[C@H]12` [GENIPOSIDE], the 50% inhibitory concentration (IC50) in assay [2], in assay [1] and in assay [3] was greater than 500 µM each time.

In the case of `COC(=O)C1=CO[C@@H](OC)[C@@H]2C(CO)=CC[C@H]12`, the IC50 in assay [1] is 236 µM.

As for `CCc1ccc(CCOc2ccc(CC3SC(=O)NC3=O)cc2)nc1` (centres undefined), the inhibition came out at 46% in assay [4], 33.8% in assay [5] and 63.5% in assay [6].

`CCOS(=O)(=O)/C=C/c1ccc(OCC2=CC[C@@H]3C(C(=O)Nc4ccc(Oc5ccccc5)cc4)=CO[C@@H](OCc4ccccc4)[C@H]23)cc1`: the IC50 in the assay with CHO is 62 µM; with CHO (Cricetulus griseus), greater than 200 µM; in assay [1], 0.99 µM.

Regarding `CCO[C@@H]1OC=C(C(=O)OC)[C@H]2CC=C(CO)[C@@H]12`, the half-inhibitory concentration (IC50) in assay [1] was 64.7 µM.

For `CCOS(=O)(=O)/C=C/c1ccc(OCC2=CC[C@@H]3C(C(=O)Nc4ccc(Oc5ccc(Br)cc5Cl)cc4)=CO[C@@H](OCc4ccccc4)[C@H]23)cc1`, the inhibition in assay [4] worked out at 68.3%; in assay [5] it was 43.8%; in assay [6] it was 64.4%. Moreover, the IC50 was greater than 200 µM with CHO; 1.29 µM in assay [2]; greater than 200 µM with CHO (Cricetulus griseus); 0.41 µM in assay [1]; 3.97 µM in assay [3].

For `CCOS(=O)(=O)/C=C/c1ccc(OCC2=CC[C@@H]3C(C(=O)Nc4ccc(Oc5ccc(Br)cc5Cl)cc4)=CO[C@@H](OC)[C@H]23)cc1`, the IC50 in the assay on CHO was greater than 200 µM; in the assay on CHO (Cricetulus griseus) it was greater than 200 µM; in assay [1] it was 1.05 µM.

With `COC(=O)C1=CO[C@@H](O)[C@@H]2C(CO)=CC[C@H]12` [GENIPIN], the IC50 in assay [2], in assay [1] and in assay [3] was greater than 500 µM throughout.

For `CCOS(=O)(=O)/C=C/c1ccc(OCC2=CC[C@@H]3C(C(=O)OC)=CO[C@@H](OCc4ccccc4)[C@H]23)cc1`, the half-inhibitory concentration (IC50) in assay [1] came to 13.2 µM.

Turning to `CCOS(=O)(=O)/C=C/c1ccc(OCC2=CC[C@@H]3C(C(=O)Nc4ccc(Oc5ccc6ccccc6c5)cc4)=CO[C@@H](OC)[C@H]23)cc1`, the IC50 with CHO was greater than 200 µM; with CHO (Cricetulus griseus), greater than 200 µM; in assay [1], 0.75 µM.

Regarding `O=C(Nc1ccc(-c2ccccc2)cc1)C1=CO[C@@H](O[C@@H]2O[C@H](CO)[C@@H](O)[C@H](O)[C@H]2O)[C@@H]2C(CO)=CC[C@H]12`, the IC50 in assay [1] was 21.7 µM.

In the case of `COC(=O)C1=CO[C@@H](OCc2ccccc2)[C@@H]2C(CO)=CC[C@H]12`, the half-maximal inhibitory concentration (IC50) in assay [1] amounted to 40.3 µM.

On to `CCOS(=O)(=O)/C=C/c1ccc(OCC2=CC[C@@H]3C(C(=O)Nc4ccc(Oc5ccccc5)cc4)=CO[C@@H](OC)[C@H]23)cc1`, for which the half-inhibitory concentration (IC50) was greater than 200 µM in the assay with CHO, greater than 200 µM in the assay on CHO (Cricetulus griseus) and 2.67 µM in assay [1].

Consider `CCOS(=O)(=O)/C=C/c1ccc(CNC(=O)C2=CO[C@@H](O[C@@H]3O[C@H](COCc4ccccc4)[C@@H](OCc4ccccc4)[C@H](OCc4ccccc4)[C@H]3OCc3ccccc3)[C@@H]3C(COCc4ccccc4)=CC[C@H]23)cc1`, for which the values for the inhibition in assay [4], in assay [5] and in assay [6] were 36.5%, 43.4% and 49.8%, respectively. The results for the IC50 (in the assay with CHO; with CHO (Cricetulus griseus); in assay [1]) were greater than 200 µM, greater than 200 µM and 0.35 µM, respectively.

Regarding `O=C(Nc1ccc(Oc2ccccc2)cc1)C1=CO[C@@H](O[C@@H]2O[C@H](COCc3ccccc3)[C@@H](OCc3ccccc3)[C@H](OCc3ccccc3)[C@H]2OCc2ccccc2)[C@@H]2C(COCc3ccccc3)=CC[C@H]12`, the IC50 was greater than 200 µM in the assay with CHO, greater than 200 µM in the assay on CHO (Cricetulus griseus) and 0.4 µM in assay [1].

As to `O=C(O)C1=CO[C@@H](O[C@@H]2O[C@H](COCc3ccccc3)[C@@H](OCc3ccccc3)[C@H](OCc3ccccc3)[C@H]2OCc2ccccc2)[C@@H]2C(COCc3ccccc3)=CC[C@H]12`, the IC50 was greater than 200 µM in the assay on CHO; 1.32 µM in assay [2]; greater than 200 µM in the assay on CHO (Cricetulus griseus); 0.38 µM in assay [1]; 3.32 µM in assay [3].

With `CC(C)(C)c1ccc(Oc2ccc(NC(=O)C3=CO[C@@H](O[C@@H]4O[C@H](CO)[C@@H](O)[C@H](O)[C@H]4O)[C@@H]4C(CO)=CC[C@H]34)cc2)cc1`, the half-inhibitory concentration (IC50) was greater than 100 µM in assay [2], 17.7 µM in assay [1] and greater than 100 µM in assay [3].

As to `CCOS(=O)(=O)/C=C/c1ccc(OCC2=CC[C@@H]3C(C(=O)Nc4ccc(Oc5ccc(-c6ccccc6)cc5)cc4)=CO[C@@H](OC)[C@H]23)cc1`, the results for the inhibition in assay [4], in assay [5] and in assay [6] were 68%, 38.6% and 69.6%, respectively. For the same compound, the IC50 with CHO is greater than 200 µM; in assay [2], 0.95 µM; in the assay with CHO (Cricetulus griseus) it was greater than 200 µM; in assay [1], 0.43 µM; in assay [3], 1.24 µM.

As for `CCc1ccccc1NC(=O)C1=CO[C@@H](O[C@@H]2O[C@H](CO)[C@@H](O)[C@H](O)[C@H]2O)[C@@H]2C(CO)=CC[C@H]12`, the figures for the IC50 in assay [2], in assay [1] and in assay [3] were greater than 100 µM, 18.3 µM and greater than 100 µM, respectively.

One may read the IC50 as the concentration at which inhibition is half-maximal. For orientation: inhibition means the relative decrease from the control value, in per cent.

Source of the values: ChEMBL document CHEMBL4765409, “Synthesis and biological evaluation of geniposide derivatives as potent and selective PTPlB inhibitors” (Eur J Med Chem, 2020).
